pIC50: −log10 of the molar value. Converted amounts (≈) assume the structure as drawn. The source made the active and inactive calls. No cut-off for these calls is given here.
Assays:
Histone deacetylase [1] = biological target: T1, Histone deacetylase (Plasmodium falciparum, UniProt Q9XYC7); assay: Inhibition of Plasmodium falciparum HDAC1
T1 sequence (Q9XYC7 whole entry): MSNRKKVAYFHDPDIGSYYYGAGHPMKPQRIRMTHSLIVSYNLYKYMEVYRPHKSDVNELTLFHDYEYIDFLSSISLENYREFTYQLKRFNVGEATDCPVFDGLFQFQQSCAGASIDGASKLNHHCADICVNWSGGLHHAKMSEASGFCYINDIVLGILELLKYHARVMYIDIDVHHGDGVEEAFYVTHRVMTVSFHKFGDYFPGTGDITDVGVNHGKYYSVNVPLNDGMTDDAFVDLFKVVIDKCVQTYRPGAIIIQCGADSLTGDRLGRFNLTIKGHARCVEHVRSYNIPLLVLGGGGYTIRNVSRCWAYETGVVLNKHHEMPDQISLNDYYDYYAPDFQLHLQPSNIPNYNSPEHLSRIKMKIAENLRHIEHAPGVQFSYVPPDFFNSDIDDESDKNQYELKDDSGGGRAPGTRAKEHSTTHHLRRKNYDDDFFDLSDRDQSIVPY

[2] = Selectivity ratio IC50 for HDAC8 to IC50 for HDAC in human HeLa cells nuclear extract; format: cell-based; parameters: reference not given here
Histone deacetylase [3] = assay: Inhibition of HDAC in human HeLa cell nuclear extracts; format: protein assay
[4] = Selectivity index, ratio of IC50 for african green monkey (Cercopithecus aethiops) Vero cells to IC50 for Plasmodium falciparum W2
[5] = biological target: T2, Protein deacetylase HDAC6 (Homo sapiens, UniProt Q9UBN7); assay: Inhibition of HDAC6
T2 sequence (Q9UBN7 whole entry): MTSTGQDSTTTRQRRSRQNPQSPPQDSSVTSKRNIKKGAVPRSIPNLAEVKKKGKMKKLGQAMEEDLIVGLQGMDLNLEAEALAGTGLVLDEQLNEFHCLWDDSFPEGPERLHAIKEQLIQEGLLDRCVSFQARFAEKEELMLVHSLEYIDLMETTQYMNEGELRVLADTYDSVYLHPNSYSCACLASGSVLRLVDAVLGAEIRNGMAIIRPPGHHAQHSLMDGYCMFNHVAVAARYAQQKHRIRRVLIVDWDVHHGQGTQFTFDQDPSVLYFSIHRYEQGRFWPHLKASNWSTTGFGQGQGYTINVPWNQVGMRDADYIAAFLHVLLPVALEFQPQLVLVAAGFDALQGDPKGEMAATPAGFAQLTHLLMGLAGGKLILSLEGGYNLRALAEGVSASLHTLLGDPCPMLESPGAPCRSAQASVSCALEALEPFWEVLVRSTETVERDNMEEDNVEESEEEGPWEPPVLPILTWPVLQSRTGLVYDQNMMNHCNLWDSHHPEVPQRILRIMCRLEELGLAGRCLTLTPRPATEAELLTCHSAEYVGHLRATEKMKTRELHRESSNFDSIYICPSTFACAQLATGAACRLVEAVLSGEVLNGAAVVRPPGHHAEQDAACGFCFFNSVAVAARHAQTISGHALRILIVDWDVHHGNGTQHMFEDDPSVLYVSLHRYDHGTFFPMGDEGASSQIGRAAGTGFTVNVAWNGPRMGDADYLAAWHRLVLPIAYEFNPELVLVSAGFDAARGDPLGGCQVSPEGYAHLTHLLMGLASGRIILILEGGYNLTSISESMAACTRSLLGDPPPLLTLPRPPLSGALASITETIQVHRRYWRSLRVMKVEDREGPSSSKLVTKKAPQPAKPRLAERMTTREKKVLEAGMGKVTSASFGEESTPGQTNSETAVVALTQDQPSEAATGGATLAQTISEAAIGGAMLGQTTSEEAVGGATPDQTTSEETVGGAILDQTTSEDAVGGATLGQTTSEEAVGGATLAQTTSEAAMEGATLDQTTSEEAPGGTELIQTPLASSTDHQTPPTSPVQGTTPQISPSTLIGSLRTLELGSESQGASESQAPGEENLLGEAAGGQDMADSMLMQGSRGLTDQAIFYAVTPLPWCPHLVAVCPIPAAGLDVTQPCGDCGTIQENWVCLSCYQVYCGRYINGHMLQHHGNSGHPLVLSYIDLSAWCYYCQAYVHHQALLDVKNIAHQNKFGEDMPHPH

Plasmodium falciparum [6] = assay: Antimalarial activity against Plasmodium falciparum D6 after 72 hrs by alamar blue assay; format: functional, organism-based; settings: D6, 72 h
[7] = Antiproliferative activity against human Hs1.Lu cells after 72 hrs by MTS assay; format: cell-based
Leishmania donovani [8] = assay: Antileishmanial activity against Leishmania donovani promastigotes after 72 hrs by alamar blue assay; format: functional, organism-based
A549 = assay: Antiproliferative activity against human A549 cells after 72 hrs by MTS assay; format: functional
Outline: (§1)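 Cells kept at 37 °C, 5% CO₂ in recommended media; seeded in 96-well plates the day before, grown at least 24 h, then dosed 72 h with compounds diluted from 1000X DMSO stocks to give 0.1% DMSO final. MTS reagent added for 2 h; absorbance read at 490 nm; EC50 is concentration giving 50% loss of viability.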

DU-145 = assay: Antiproliferative activity against human DU145 cells after 72 hrs by MTS assay; format: functional; outline: as §1
MCF7 = assay: Antiproliferative activity against human MCF7 cells after 72 hrs by MTS assay; format: functional; outline: as §1
Histone deacetylase 8 = biological target: T3, Histone deacetylase 8 (Homo sapiens, UniProt Q9BY41); assay: Inhibition of HDAC8
T3 sequence (Q9BY41 whole entry): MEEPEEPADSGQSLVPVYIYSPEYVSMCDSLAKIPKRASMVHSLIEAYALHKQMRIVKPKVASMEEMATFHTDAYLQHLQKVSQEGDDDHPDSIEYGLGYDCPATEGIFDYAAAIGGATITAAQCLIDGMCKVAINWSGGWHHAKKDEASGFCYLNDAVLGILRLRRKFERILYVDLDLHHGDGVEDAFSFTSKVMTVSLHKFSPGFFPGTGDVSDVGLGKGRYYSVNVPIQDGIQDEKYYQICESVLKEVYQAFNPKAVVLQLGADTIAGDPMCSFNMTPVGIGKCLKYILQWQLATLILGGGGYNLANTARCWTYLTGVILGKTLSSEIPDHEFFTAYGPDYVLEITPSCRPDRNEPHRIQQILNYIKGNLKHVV

[9] = Selectivity index, ratio of IC50 for african green monkey (Cercopithecus aethiops) Vero cells to IC50 for Plasmodium falciparum D6
Plasmodium falciparum [10] = assay: Antimalarial activity against Plasmodium falciparum W2 after 72 hrs by alamar blue assay; format: functional, organism-based; settings: W2, 72 h
Leishmania donovani [11] = system: Leishmania donovani
[12] = Leishmania donovani, 72 h, read-out: IC50

SMILES	pIC50 (Histone deacetylase [1])	Ratio IC50 [2]	IC50 (Histone deacetylase [3])	selectivity ratio ([4]; Vero cells)	pIC50 [5]	IC50 (Plasmodium falciparum [6])	Activity [7]	IC90 (Leishmania donovani [8]; Leishmania donovani, 72 h)	IC50 (Leishmania donovani [8]; [12])	Activity (A549)	Activity (DU-145)	Activity (MCF7)	pIC50 (Histone deacetylase 8)	selectivity ratio ([9]; Vero cells)	IC50 (Plasmodium falciparum [10])	IC90 (Leishmania donovani [11])	selectivity ratio ([4]; vero)	IC50 (Leishmania donovani [8])	selectivity ratio ([9]; vero)
CC[C@H]1OC(=O)[C@H](C)C(=O)[C@H](C)[C@@H](O[C@@H]2O[C@H](C)C[C@H](N(C)Cc3ccc(-c4cn(CCCCCCCCC(=O)NO)nn4)cc3)[C@H]2O)[C@](C)(OC)C[C@@H](C)C2=NCCN3C(=O)O[C@@]1(C)[C@H]3[C@H]2C	6.54	17.5	163.6 nM	> 3.5	5.72	1.3 µg/mL (≈ 1.36 µM)	> 10 µM	32.3 µg/mL (≈ 33.9 µM)	14.9 µg/mL (≈ 15.6 µM)	2.48 µM	3.89 µM	2.56 µM	5.54	> 3.7	1.38 µg/mL (≈ 1.45 µM)	–	–	–	–
CC[C@H]1OC(=O)[C@H](C)C(=O)[C@H](C)[C@@H](O[C@@H]2O[C@H](C)C[C@H](N(C)Cc3ccc(-c4cn(CCCCCC(=O)NO)nn4)cc3)[C@H]2O)[C@](C)(OC)C[C@@H](C)C2=NCCN3C(=O)O[C@@]1(C)[C@H]3[C@H]2C	7.44	102	7.77 nM	–	5.93	0.897 µg/mL (≈ 0.986 µM)	> 10 µM	–	–	1.17 µM	1.64 µM	1.26 µM	6.10	–	1.79 µg/mL (≈ 1.97 µM)	inactive	> 2.68	Not Active	> 5.3
C[C@@H]1CC[C@H]2[C@@H](C)C(=O)O[C@@H]3O[C@@]4(C)CC[C@@H]1[C@]32OO4 [ARTEMISININ]	–	–	–	–	–	0.0066 µg/mL (≈ 0.0234 µM)	–	–	–	–	–	–	–	–	–	–	–	–	–
CC[C@H]1OC(=O)[C@H](C)C(=O)[C@H](C)[C@@H](O[C@@H]2O[C@H](C)C[C@H](N(C)Cc3ccc(-c4cn(CCCCCCC(=O)NO)nn4)cc3)[C@H]2O)[C@](C)(OC)C[C@@H](C)C2=NCCN3C(=O)O[C@@]1(C)[C@H]3[C@H]2C	8.00	529	1.03 nM	–	6.14	0.137 µg/mL (≈ 0.148 µM)	> 10 µM	–	–	0.66 µM	0.82 µM	0.75 µM	6.26	–	0.133 µg/mL (≈ 0.144 µM)	inactive	> 36	Not Active	> 35
CC[C@H]1OC(=O)[C@H](C)C(=O)[C@H](C)[C@@H](O[C@@H]2O[C@H](C)C[C@H](N(C)Cc3ccc(-c4cn(CCCCCCCCCC(=O)NO)nn4)cc3)[C@H]2O)[C@](C)(OC)C[C@@H](C)C2=NCCN3C(=O)O[C@@]1(C)[C@H]3[C@H]2C	6.52	21.9	208.2 nM	–	5.49	1.19 µg/mL (≈ 1.24 µM)	> 10 µM	23.7 µg/mL (≈ 24.5 µM)	4.8 µg/mL (≈ 4.97 µM)	2.81 µM	4.83 µM	3.68 µM	5.34	–	0.897 µg/mL (≈ 0.928 µM)	–	> 5.3	–	> 4
N=C(N)c1ccc(OCCCCCOc2ccc(C(=N)N)cc2)cc1 [PENTAMIDINE]	–	–	–	–	–	–	–	2.45 µg/mL (≈ 7.2 µM)	1.17 µg/mL (≈ 3.44 µM)	–	–	–	–	–	–	–	–	–	–
CC[C@H]1OC(=O)[C@H](C)C(=O)[C@H](C)[C@@H](O[C@@H]2O[C@H](C)C[C@H](N(C)Cc3ccc(-c4cn(CCCCCCCC(=O)NO)nn4)cc3)[C@H]2O)[C@](C)(OC)C[C@@H](C)C2=NCCN3C(=O)O[C@@]1(C)[C@H]3[C@H]2C	7.40	–	104.2 nM	–	5.77	1.32 µg/mL (≈ 1.4 µM)	> 10 µM	35.8 µg/mL (≈ 38.2 µM)	19.7 µg/mL (≈ 21 µM)	1.64 µM	3.7 µM	1.35 µM	6.24	–	1.47 µg/mL (≈ 1.57 µM)	–	> 3.3	–	> 3.6
O=C(CCCCCCC(=O)Nc1ccccc1)NO [VORINOSTAT]	–	–	–	–	–	–	–	51.7 µg/mL (≈ 196 µM)	–	–	–	–	–	–	–	–	–	–	–
C[C@@H]1[C@H](O)[C@@H](C)/C=C/C=C/C=C/C=C/C=C/C=C/C=C/[C@H](O[C@@H]2O[C@H](C)[C@@H](O)[C@H](N)[C@@H]2O)C[C@@H]2O[C@](O)(C[C@@H](O)C[C@@H](O)[C@H](O)CC[C@@H](O)C[C@@H](O)CC(=O)O[C@H]1C)C[C@H](O)[C@H]2C(=O)O [AMPHOTERICIN B]	–	–	–	–	–	–	–	0.395 µg/mL (≈ 0.427 µM)	0.079 µg/mL (≈ 0.0855 µM)	–	–	–	–	–	–	–	–	–	–

Reference: ChEMBL document CHEMBL1212894, “Non-peptide macrocyclic histone deacetylase inhibitors derived from tricyclic ketolide skeleton” (J Med Chem, 2010)
